Assay results reported in ChEMBL document CHEMBL4190220, “Withanolides from Aeroponically Grown Physalis peruviana and Their Selective Cytotoxicity to Prostate Cancer and Renal Carcinoma Cells” (J Nat Prod, 2017).
Activity calls are given as the source filed them. No cut-off for these calls is given here.

What was measured:
ACHN [1] = assay: Cytotoxicity against human ACHN cells assessed as reduction in cell viability after 72 hrs by CellTiter96 AQueous one solution cell proliferation assay; type: functional, cell-based
In short: (§1)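 MTS viability in RPMI with 5% fetal calf serum, 2.0 mM L-glutamine, nonessential amino acids, 1.0 mM pyruvate, penicillin/streptomycin, 10 mM HEPES and 2-mercaptoethanol. Cells were seeded at 10 000 (LNCaP) or 5000 (others) and grown overnight at 37 °C. Serial dilutions in DMSO went into triplicate wells for 72 h. MTS was read at 490 nm after 2 h. IC50 ± SD from dose–response curves, at least three independent experiments.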

SK-MEL-28 [2] = assay: Cytotoxicity against human SK-MEL-28 cells assessed as reduction in cell viability after 72 hrs by CellTiter96 AQueous one solution cell proliferation assay; type: functional, cell-based; details: SK-MEL-28, 72 h
In short: (§2)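 MTS viability in DMEM with 5% fetal calf serum, 2.0 mM L-glutamine, nonessential amino acids, 1.0 mM pyruvate, penicillin/streptomycin, 10 mM HEPES and 2-mercaptoethanol. 5000 cells were grown overnight at 37 °C. Serial DMSO dilutions went into triplicate wells for 72 h. MTS absorbance was read at 490 nm after 2 h. IC50 ± SD from at least three independent dose–response experiments.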

M14 [3] = assay: Cytotoxicity against human M14 cells assessed as reduction in cell viability after 72 hrs by CellTiter96 AQueous one solution cell proliferation assay; type: functional, cell-based; details: M14, 72 h; in short: as §2
LNCaP [4] = assay: Cytotoxicity against human LNCAP cells assessed as reduction in cell viability after 72 hrs by CellTiter96 AQueous one solution cell proliferation assay; type: functional, cell-based; in short: as §1
CWR22R [5] = assay: Cytotoxicity against human 22Rv1 cells assessed as reduction in cell viability after 72 hrs by CellTiter96 AQueous one solution cell proliferation assay; type: functional, cell-based; details: 22Rv1, 72 h; in short: as §1
HFF [6] = assay: Cytotoxicity against HFF cells assessed as reduction in cell viability after 72 hrs by CellTiter96 AQueous one solution cell proliferation assay; type: cell-based; details: Homo sapiens; in short: as §1
SK-MEL-28 [7] = assay: Cytotoxicity against human SK-MEL-28 cells assessed as reduction in cell viability up to 5 uM after 72 hrs by CellTiter96 AQueous one solution cell proliferation assay; type: functional, cell-based
In short: (§3)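 Melanoma cells in DMEM-based medium (5% fetal calf serum, glutamine, nonessential amino acids, pyruvate, HEPES, 2-mercaptoethanol, antibiotics). 5000 cells were grown overnight at 37 °C, then exposed to compound in DMSO in triplicate wells for 72 h. MTS absorbance at 490 nm after 2 h. % cytotoxicity = (A medium − A treatment)/A medium × 100.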

M14 [8] = assay: Cytotoxicity against human M14 cells assessed as reduction in cell viability up to 5 uM after 72 hrs by CellTiter96 AQueous one solution cell proliferation assay; type: functional, cell-based; in short: as §3
CWR22R [9] = assay: Cytotoxicity against human 22Rv1 cells assessed as reduction in cell viability up to 5 uM after 72 hrs by CellTiter96 AQueous one solution cell proliferation assay; type: functional, cell-based
In short: (§4)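 Cells in RPMI with 5% fetal calf serum, glutamine, nonessential amino acids, pyruvate, HEPES, 2-mercaptoethanol and antibiotics. Seeded at 10 000 (LNCaP) or 5000 (others) and grown overnight at 37 °C, then exposed to compound in DMSO, triplicate wells, 72 h. Read by MTS at 490 nm after 2 h. % cytotoxicity = (A medium − A treatment)/A medium × 100.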

HFF [10] = assay: Cytotoxicity against HFF cells assessed as reduction in cell viability up to 5 uM after 72 hrs by CellTiter96 AQueous one solution cell proliferation assay; type: cell-based; details: human; in short: as §4
ACHN [11] = assay: Cytotoxicity against human ACHN cells assessed as reduction in cell viability up to 5 uM after 72 hrs by CellTiter96 AQueous one solution cell proliferation assay; type: functional, cell-based; in short: as §4
LNCaP [12] = assay: Cytotoxicity against human LNCAP cells assessed as reduction in cell viability up to 5 uM after 72 hrs by CellTiter96 AQueous one solution cell proliferation assay; type: functional, cell-based; in short: as §4

COc1cccc2c1C(=O)c1c(O)c3c(c(O)c1C2=O)C[C@@](O)(C(=O)CO)C[C@@H]3O[C@H]1C[C@H](N)[C@H](O)[C@H](C)O1 [DOXORUBICIN]
IC50 (ACHN [1]): 0.02 µM | IC50 (SK-MEL-28 [2]): 0.25 µM | IC50 (M14 [3]): 0.09 µM | IC50 (LNCaP [4]): 0.02 µM | IC50 (CWR22R [5]): 0.02 µM

CC1=C(CO)C[C@H]([C@](C)(O)[C@]2(O)CC[C@@]3(O)[C@@H]4CC=C5CC=CC(=O)[C@]5(C)[C@H]4CC[C@]23C)OC1=O
IC50 (ACHN [1]): > 2 µM | IC50 (SK-MEL-28 [2]): > 2 µM | IC50 (M14 [3]): > 2 µM | IC50 (HFF [6]): > 2 µM | IC50 (LNCaP [4]): 0.24 µM | IC50 (CWR22R [5]): 0.21 µM

CO[C@H]1C=CC(=O)[C@]2(C)[C@H]3CC[C@]4(C)[C@](O)([C@@](C)(O)[C@H]5CC(C)=C(C)C(=O)O5)CC[C@@]4(O)[C@@H]3C[C@H]3O[C@]132
IC50 (ACHN [1]): > 2 µM | IC50 (SK-MEL-28 [2]): > 2 µM | IC50 (M14 [3]): > 2 µM | IC50 (HFF [6]): > 2 µM | IC50 (LNCaP [4]): 0.33 µM | IC50 (CWR22R [5]): 0.24 µM

CC1=C(C)C(=O)O[C@@H]([C@](C)(O)[C@]2(O)CC[C@@]3(O)[C@@H]4[C@@H](O)C=C5C=CCC(=O)[C@]5(C)[C@H]4CC[C@]23C)C1
IC50 (ACHN [1]): > 2 µM | IC50 (SK-MEL-28 [2]): > 2 µM | IC50 (M14 [3]): > 2 µM | IC50 (HFF [6]): > 2 µM | IC50 (LNCaP [4]): 0.94 µM | IC50 (CWR22R [5]): 0.99 µM

CC1=C(C)C(=O)O[C@@H]([C@](C)(O)[C@]2(O)CC[C@@]3(O)[C@@H]4CC=C5CC=CC(=O)[C@]5(C)[C@H]4CC[C@]23C)C1 [WITHANOLIDE F]
IC50 (ACHN [1]): > 2 µM | IC50 (SK-MEL-28 [2]): > 2 µM | IC50 (M14 [3]): > 2 µM | IC50 (HFF [6]): > 2 µM | IC50 (LNCaP [4]): 0.13 µM | IC50 (CWR22R [5]): 0.07 µM

CC1=C(C)C(=O)O[C@@H]([C@](C)(O)[C@]2(O)CC[C@@]3(O)[C@@H]4C[C@H](Cl)[C@]5(O)CC=CC(=O)[C@]5(C)[C@H]4CC[C@]23C)C1
Activity (SK-MEL-28 [7]): inactive | Activity (M14 [8]): inactive | Activity (CWR22R [9]): inactive | Activity (HFF [10]): Non-Toxic | Activity (ACHN [11]): inactive | Activity (LNCaP [12]): inactive

CC1=C(C)[C@H](O)[C@H]([C@](C)(O)[C@H]2CC[C@@]3(O)[C@@H]4C[C@H]5O[C@]56CC=CC(=O)[C@]6(C)[C@H]4CC[C@]23C)OC1=O
Activity (SK-MEL-28 [7]): inactive | Activity (M14 [8]): inactive | Activity (CWR22R [9]): inactive | Activity (HFF [10]): Non-Toxic | Activity (ACHN [11]): inactive | Activity (LNCaP [12]): inactive

C[C@H]1C(=O)OC[C@H]1C[C@@H](O)[C@](C)(O)[C@H]1CC[C@@]2(O)[C@@H]3CC=C4CC=CC(=O)[C@]4(C)[C@H]3CC[C@]12C
Activity (SK-MEL-28 [7]): inactive | Activity (M14 [8]): inactive | Activity (CWR22R [9]): inactive | Activity (HFF [10]): Non-Toxic | Activity (ACHN [11]): inactive | Activity (LNCaP [12]): inactive

CC1=C(C)C(=O)O[C@@H]([C@](C)(O)C2=CC[C@@]3(O)[C@@H]4C[C@H]5O[C@]56CC=CC(=O)[C@]6(C)[C@H]4CC[C@]23C)C1
Activity (SK-MEL-28 [7]): inactive | Activity (M14 [8]): inactive | Activity (CWR22R [9]): inactive | Activity (HFF [10]): Non-Toxic | Activity (ACHN [11]): inactive | Activity (LNCaP [12]): inactive

C[C@H]1C(=O)OC[C@H]1C[C@@H](O)[C@](C)(O)[C@]1(O)CC[C@@]2(O)[C@@H]3CC=C4CC=CC(=O)[C@]4(C)[C@H]3CC[C@]12C
Activity (SK-MEL-28 [7]): inactive | Activity (M14 [8]): inactive | Activity (CWR22R [9]): inactive | Activity (HFF [10]): Non-Toxic | Activity (ACHN [11]): inactive | Activity (LNCaP [12]): inactive

CO[C@]12CC=CC(=O)[C@]1(C)[C@H]1CC[C@]3(C)[C@](O)([C@@](C)(O)[C@H]4CC(C)=C(C)C(=O)O4)CC[C@@]3(O)[C@@H]1C[C@H]2O
Activity (SK-MEL-28 [7]): inactive | Activity (M14 [8]): inactive | Activity (CWR22R [9]): inactive | Activity (HFF [10]): Non-Toxic | Activity (ACHN [11]): inactive | Activity (LNCaP [12]): inactive
